Source: PubChem BioAssay AID488891 (Broad Institute, 2010)
Active and inactive are the calls of the source.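 Rule for the calls: active = compounds raising caspase signal with a fitted AC50 no higher than the top valid dose tested; inconclusive = flat fit at partial mid-level activity, or unreliable fit; inactive = the rest.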

Experiments:
[1] = apoptosis induction, Flag-A1-IRES-BIM fibroblasts – cell-based, alternate A1 construct, Caspase-Glo luminescence, dry powder, A1 inhibitor project, dose response (AID 488891); conditions: MEF Flag-A1-IRES-BIM, caspase-Glo luminescence, 3 h; at 150 µM (top of the series)
Procedure, shortened: (§1)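 Detection: Luminescence with CaspaseGlo reagent | Material: Mouse embryonic fibroblasts primed with Flag-A1-IRES-BIM construct | Incubation: 3 h compounds at 37 °C, 1 h detection reagent at RT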

[2] = test system: MEF Flag-A1-IRES-BIM, caspase-Glo luminescence, 3 h; test: as above
Procedure, shortened: as §1

| SMILES | caspase activation [1] | AC50 [2] |
| --- | --- | --- |
| COc1cc(/C=C(/C#N)c2nc3ccccc3[nH]2)ccc1OCC(=O)Nc1ccccc1C(C)C | 0.299% (inactive) |  |
| C/C1=C/C(=O)O[C@@H]2C[C@@H](CC[C@H](C)/C=C\CC1)O[C@@](O)(C1CSC(=O)N1)C2 (stereo not given in full) |  | 0.607 µM |
| Cc1ccc(CS(=O)(=O)c2ncc(Cl)c(C(=O)Nc3nnc(C(C)C)s3)n2)cc1 |  | 5.49 µM |
| COc1cc(CN2CCN(c3cc(C)ccc3C)CC2)ccc1O |  | 7.24 µM |
| CC(=O)N[C@H]1[C@H](O[C@H]2CC[C@@]3(C)C(CC[C@]4(C)C3CC=C3[C@@H]5CC(C)(C)CC[C@]5(C(=O)OC5OCC(O)C(O)C5O)C(O)C[C@]34C)C2(C)C)O[C@H](COC2OCC(O)C(OC3OCC(O)C(O)C3O)C2O)[C@@H](O[C@@H]2O[C@@H](C)[C@H](O)[C@@H](O)[C@H]2O[C@@H]2O[C@@H](C)[C@H](O)[C@@H](O)[C@H]2O)[C@@H]1O (stereo not given in full) |  | 7.88 µM |
| COc1ccc(N(C(=O)CCl)C(C(=O)NCCc2ccccc2)c2cccs2)cc1Cl (stereo not given) |  | 9.36 µM |
| Cc1cc(C(=O)CCl)c(C)n1CCc1ccc(Cl)cc1 |  | 9 µM |
| Nc1nc(F)nc2c1ncn2[C@@H]1O[C@H](CO)[C@@H](O)[C@H]1O |  | 1.5 µM |
| Cc1ccc(Sc2c([N+](=O)[O-])c(=O)n(C)c3ccccc23)cc1 |  | 13.4 µM |
| O=C(CCl)N=c1sccn1Cc1ccccc1Cl |  | 1.28 µM |
| Cc1cccc(NC(=O)/C(C#N)=C/c2cn(CC(=O)NCc3ccco3)c3ccccc23)c1 |  | 3.76 µM |
| Cn1c(=NC(=O)CCl)sc2ccccc21 |  | 3.46 µM |
| Cc1cccc(CS(=O)(=O)c2ncc(Cl)c(C(=O)Nc3nnc(C(C)C)s3)n2)c1 |  | 12 µM |
| COc1cccc(C(=O)C(C#N)=C(SC)SC)c1 |  | 1.64 µM |
| Cc1c(CCOC(=O)c2ccc(N3CCOCC3)c([N+](=O)[O-])c2)sc[n+]1CC#N |  | 14.2 µM |
| CCc1cc2c(=O)c(-c3cnn(-c4ccccc4)c3)c(C)oc2cc1OCC(=O)Nc1cccc(C)c1 |  | 5.29 µM |
| C=C1[C@@H](C)[C@H]2[C@H](Cc3ccccc3)NC(=O)[C@]23[C@H](OC(C)=O)/C=C/[C@](C)(O)C(=O)[C@@H](C)C/C=C/[C@H]3[C@@H]1O | 1.11% (inactive) |  |
| Cc1c(C=O)c(C=O)c(C)n1Cc1ccccc1 |  | 12.9 µM |
| CCSc1nnc(NC(=O)c2nc(S(=O)(=O)Cc3ccc(F)cc3)ncc2Cl)s1 |  | 13.1 µM |
| C=C1[C@@H](C)[C@H]2[C@H](Cc3ccccc3)NC(=O)[C@]23OC(=O)/C=C\[C@H](O)CCC[C@@H](C)C/C=C/[C@H]3[C@@H]1O |  | 6.46 µM |
| CCc1nnc(NC(=O)c2nc(S(=O)(=O)Cc3ccccc3)ncc2Cl)s1 |  | 11.6 µM |
| CCOC(=O)CSC1=N/C(=C/c2ccc(-n3cncn3)cc2)C(=O)N1C(C)=O |  | 11.1 µM |
| CC(C)(C)n1nc(-c2ccc(Cl)cc2)c2c(N)ncnc21 |  | > 150 µM (inactive) |
| O=C(Oc1cccc(/C=N/Nc2nc(Nc3ccccc3)nc(N3CCOCC3)n2)c1)c1ccco1 |  | 8.01 µM |
| CC(=O)OC(C)(C)/C=C/C(=O)[C@](C)(O)C1[C@H](O)C[C@@]2(C)C3CC=C4C(C[C@H](O)C(=O)C4(C)C)[C@]3(C)C(=O)C[C@]12C (stereo not given in full) | 3.76% (inactive) |  |
